Data: ChEMBL document CHEMBL4190234, “Design, synthesis and anticancer activity of new monastrol analogues bearing 1,3,4-oxadiazole moiety” (Eur J Med Chem, 2017)

Experiments:
Format in all cases: functional
K562 = assay: Growth inhibition of human K562 cells at 10 uM incubated for 48 hrs by sulforhodamine B assay relative to control; conditions: K562, 48 h, read-out: GI
In short: (§1)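 Single-dose screen at 10 μM final: cells in RPMI 1640, 5% FBS, 2 mM L-glutamine, plated 5,000–40,000/well, preincubated 24 h at 37°C, 5% CO2; drug 48 h; adherent cells fixed with 10% TCA, suspension cells with 16% TCA; SRB stain, absorbance 515 nm; percentage growth versus untreated control, with time-zero plates.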

MOLT-4 = assay: Growth inhibition of human MOLT4 cells at 10 uM incubated for 48 hrs by sulforhodamine B assay relative to control; conditions: MOLT-4, 48 h, read-out: GI; in short: as §1
RPMI-8226 = assay: Growth inhibition of human RPMI8226 cells at 10 uM incubated for 48 hrs by sulforhodamine B assay relative to control; conditions: RPMI-8226, 48 h, read-out: GI; in short: as §1
EKVX = assay: Growth inhibition of human EKVX cells at 10 uM incubated for 48 hrs by sulforhodamine B assay relative to control; conditions: read-out: GI; in short: as §1
HOP-62 = assay: Growth inhibition of human HOP62 cells at 10 uM incubated for 48 hrs by sulforhodamine B assay relative to control; conditions: HOP-62, 48 h, read-out: GI; in short: as §1
HOP-92 = assay: Growth inhibition of human HOP92 cells at 10 uM incubated for 48 hrs by sulforhodamine B assay relative to control; conditions: HOP-92, 48 h, read-out: GI; in short: as §1
NCI-H226 = assay: Growth inhibition of human NCI-H226 cells at 10 uM incubated for 48 hrs by sulforhodamine B assay relative to control; conditions: NCI-H226, 48 h, read-out: GI; in short: as §1
NCI-H322M = assay: Growth inhibition of human NCI-H322M cells at 10 uM incubated for 48 hrs by sulforhodamine B assay relative to control; conditions: read-out: GI; in short: as §1
NCI-H460 = assay: Growth inhibition of human NCI-H460 cells at 10 uM incubated for 48 hrs by sulforhodamine B assay relative to control; conditions: NCI-H460, 48 h, read-out: GI; in short: as §1
COLO 205 = assay: Growth inhibition of human COLO205 cells at 10 uM incubated for 48 hrs by sulforhodamine B assay relative to control; conditions: COLO 205, 48 h, read-out: GI; in short: as §1
HCC 2998 = assay: Growth inhibition of human HCC2998 cells at 10 uM incubated for 48 hrs by sulforhodamine B assay relative to control; conditions: HCC 2998, 48 h, read-out: GI; in short: as §1
KM12 = assay: Growth inhibition of human KM12 cells at 10 uM incubated for 48 hrs by sulforhodamine B assay relative to control; conditions: KM12, 48 h, read-out: GI; in short: as §1
SW-620 = assay: Growth inhibition of human SW620 cells at 10 uM incubated for 48 hrs by sulforhodamine B assay relative to control; conditions: SW-620, 48 h, read-out: GI
In short: (§2)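 NCI single-dose screen: cells grown in RPMI 1640 with 5% FBS and 2 mM L-glutamine, plated at 5,000–40,000 cells/well and preincubated 24 h at 37 °C, 5% CO2. Compounds taken from DMSO stock and tested at final 10 µM for 48 h. Cells fixed with TCA, stained with 0.4% SRB, absorbance read at 515 nm. Percentage growth calculated against untreated controls; controls held DMSO at the same dilution.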

SF-268 = assay: Growth inhibition of human SF268 cells at 10 uM incubated for 48 hrs by sulforhodamine B assay relative to control; conditions: SF-268, 48 h, read-out: GI; in short: as §2
SF-295 = assay: Growth inhibition of human SF295 cells at 10 uM incubated for 48 hrs by sulforhodamine B assay relative to control; conditions: SF-295, 48 h, read-out: GI; in short: as §2
Malme-3M = assay: Growth inhibition of human MALME-3M cells at 10 uM incubated for 48 hrs by sulforhodamine B assay relative to control; conditions: read-out: GI; in short: as §1
M14 = assay: Growth inhibition of human M14 cells at 10 uM incubated for 48 hrs by sulforhodamine B assay relative to control; conditions: M14, 48 h, read-out: GI; in short: as §1
SK-MEL-5 = assay: Growth inhibition of human SK-MEL-5 cells at 10 uM incubated for 48 hrs by sulforhodamine B assay relative to control; conditions: SK-MEL-5, 48 h, read-out: GI; in short: as §2
IGROV-1 = assay: Growth inhibition of human IGROV1 cells at 10 uM incubated for 48 hrs by sulforhodamine B assay relative to control; conditions: IGROV-1, 48 h, read-out: GI; in short: as §1
OVCAR-3 = assay: Growth inhibition of human OVCAR3 cells at 10 uM incubated for 48 hrs by sulforhodamine B assay relative to control; conditions: OVCAR-3, 48 h, read-out: GI; in short: as §1
OVCAR-8 = assay: Growth inhibition of human OVCAR8 cells at 10 uM incubated for 48 hrs by sulforhodamine B assay relative to control; conditions: OVCAR-8, 48 h, read-out: GI; in short: as §1
SK-OV-3 = assay: Growth inhibition of human SKOV3 cells at 10 uM incubated for 48 hrs by sulforhodamine B assay relative to control; conditions: SK-OV-3, 48 h, read-out: GI; in short: as §2
A498 = assay: Growth inhibition of human A498 cells at 10 uM incubated for 48 hrs by sulforhodamine B assay relative to control; conditions: A498, 48 h, read-out: GI; in short: as §1
CAKI-1 = assay: Growth inhibition of human Caki1 cells at 10 uM incubated for 48 hrs by sulforhodamine B assay relative to control; conditions: CAKI-1, 48 h, read-out: GI; in short: as §1
RXF 393 = assay: Growth inhibition of human RXF393 cells at 10 uM incubated for 48 hrs by sulforhodamine B assay relative to control; conditions: RXF 393, 48 h, read-out: GI; in short: as §1
SN12C = assay: Growth inhibition of human SN12C cells at 10 uM incubated for 48 hrs by sulforhodamine B assay relative to control; conditions: read-out: GI; in short: as §2
PC-3 = assay: Growth inhibition of human PC3 cells at 10 uM incubated for 48 hrs by sulforhodamine B assay relative to control; conditions: PC-3, 48 h, read-out: GI; in short: as §1
DU-145 = assay: Growth inhibition of human DU145 cells at 10 uM incubated for 48 hrs by sulforhodamine B assay relative to control; conditions: DU-145, 48 h, read-out: GI; in short: as §1
BT-549 = assay: Growth inhibition of human BT549 cells at 10 uM incubated for 48 hrs by sulforhodamine B assay relative to control; conditions: BT-549, 48 h, read-out: GI; in short: as §1
MDA-MB-468 = assay: Growth inhibition of human MDA-MB-468 cells at 10 uM incubated for 48 hrs by sulforhodamine B assay relative to control; conditions: MDA-MB-468, 48 h, read-out: GI; in short: as §1

Compound	inhibition of growth at 10 µM (K562) [%]	inhibition of growth at 10 µM (MOLT-4) [%]	inhibition of growth at 10 µM (RPMI-8226) [%]	inhibition of growth at 10 µM (EKVX) [%]	inhibition of growth at 10 µM (HOP-62) [%]	inhibition of growth at 10 µM (HOP-92) [%]	inhibition of growth at 10 µM (NCI-H226) [%]	inhibition of growth at 10 µM (NCI-H322M) [%]	inhibition of growth at 10 µM (NCI-H460) [%]	inhibition of growth at 10 µM (COLO 205) [%]	inhibition of growth at 10 µM (HCC 2998) [%]	inhibition of growth at 10 µM (KM12) [%]	inhibition of growth at 10 µM (SW-620) [%]	inhibition of growth at 10 µM (SF-268) [%]	inhibition of growth at 10 µM (SF-295) [%]	inhibition of growth at 10 µM (Malme-3M) [%]	inhibition of growth at 10 µM (M14) [%]	inhibition of growth at 10 µM (SK-MEL-5) [%]	inhibition of growth at 10 µM (IGROV-1) [%]	inhibition of growth at 10 µM (OVCAR-3) [%]	other results
CCOC(=O)C1=C(C)NC(SCc2nnc(-c3ccc(Cl)cc3)o2)=NC1c1ccc(F)cc1 (stereo not given)	14.4	20.4	25.8	< 10	< 10	27.8	10.6	< 10	< 10	< 10	< 10	< 10	< 10	< 10	< 10	< 10	< 10	12.5	17.1	< 10	inhibition of growth at 10 µM (OVCAR-8): 11.7%; inhibition of growth at 10 µM (SK-OV-3): < 10%; inhibition of growth at 10 µM (A498): 12.3%; inhibition of growth at 10 µM (CAKI-1): 17.5%; inhibition of growth at 10 µM (RXF 393): < 10%; inhibition of growth at 10 µM (SN12C): < 10%; inhibition of growth at 10 µM (PC-3): 23.4%; inhibition of growth at 10 µM (DU-145): < 10%; inhibition of growth at 10 µM (BT-549): < 10%; inhibition of growth at 10 µM (MDA-MB-468): 17.1%
CC(=O)C1=C(C)NC(SCc2nnc(-c3ccc(Cl)cc3)o2)=NC1c1ccc(Cl)cc1 (stereo not given)	11.1	24.4	32.9	< 10	11.6	26.5	11.4	12	< 10	< 10	< 10	< 10	< 10	< 10	< 10	11.6	< 10	< 10	23.4	< 10	inhibition of growth at 10 µM (OVCAR-8): 14.5%; inhibition of growth at 10 µM (SK-OV-3): < 10%; inhibition of growth at 10 µM (A498): < 10%; inhibition of growth at 10 µM (CAKI-1): 21.1%; inhibition of growth at 10 µM (RXF 393): < 10%; inhibition of growth at 10 µM (SN12C): 13%; inhibition of growth at 10 µM (PC-3): 31.1%; inhibition of growth at 10 µM (DU-145): < 10%; inhibition of growth at 10 µM (BT-549): 15.1%; inhibition of growth at 10 µM (MDA-MB-468): 10.8%
CCOC(=O)C1=C(C)NC(SCc2nnc(-c3ccc(Cl)cc3)o2)=NC1c1ccccc1 (stereo not given)	25.2	31.3	27.3	14.8	27.8	40.1	11.4	< 10	< 10	10.4	< 10	10.3	< 10	< 10	23.4	< 10	19.5	< 10	< 10	< 10	inhibition of growth at 10 µM (OVCAR-8): 20.4%; inhibition of growth at 10 µM (SK-OV-3): 25.6%; inhibition of growth at 10 µM (A498): < 10%; inhibition of growth at 10 µM (CAKI-1): 22.3%; inhibition of growth at 10 µM (RXF 393): < 10%; inhibition of growth at 10 µM (SN12C): 14.8%; inhibition of growth at 10 µM (PC-3): 42.2%; inhibition of growth at 10 µM (DU-145): < 10%; inhibition of growth at 10 µM (BT-549): 42.7%; inhibition of growth at 10 µM (MDA-MB-468): 14.7%
CC(=O)C1=C(C)NC(SCc2nnc(-c3ccc(Cl)cc3)o2)=NC1c1ccc(F)cc1 (stereo not given)	< 10	< 10	13.8	< 10	< 10	< 10	11.6	< 10	< 10	< 10	< 10	< 10	< 10	< 10	< 10	< 10	< 10	< 10	15.4	< 10	inhibition of growth at 10 µM (OVCAR-8): < 10%; inhibition of growth at 10 µM (SK-OV-3): < 10%; inhibition of growth at 10 µM (A498): < 10%; inhibition of growth at 10 µM (CAKI-1): 16.9%; inhibition of growth at 10 µM (RXF 393): < 10%; inhibition of growth at 10 µM (SN12C): < 10%; inhibition of growth at 10 µM (PC-3): 18.5%; inhibition of growth at 10 µM (DU-145): < 10%; inhibition of growth at 10 µM (BT-549): < 10%; inhibition of growth at 10 µM (MDA-MB-468): 11.3%
CCOC(=O)C1=C(C)NC(SCc2nnc(-c3ccc(Cl)cc3)o2)=NC1c1ccc(OC)cc1 (stereo not given)	< 10	< 10	18.3	< 10	< 10	17.6	11.8	< 10	< 10	< 10	< 10	< 10	< 10	< 10	< 10	< 10	< 10	< 10	17.8	< 10	inhibition of growth at 10 µM (OVCAR-8): < 10%; inhibition of growth at 10 µM (SK-OV-3): < 10%; inhibition of growth at 10 µM (A498): < 10%; inhibition of growth at 10 µM (CAKI-1): 17.8%; inhibition of growth at 10 µM (RXF 393): < 10%; inhibition of growth at 10 µM (SN12C): < 10%; inhibition of growth at 10 µM (PC-3): 17.9%; inhibition of growth at 10 µM (DU-145): < 10%; inhibition of growth at 10 µM (BT-549): 16.9%; inhibition of growth at 10 µM (MDA-MB-468): < 10%
